Laboratory results reported in ChEMBL document CHEMBL3352548, “Small-molecule suppression of β-lactam resistance in multidrug-resistant gram-negative pathogens” (J Med Chem, 2014).
In brackets after ≈: the same amount, converted by molar mass. Activity calls are given as the source filed them. No cut-off for these calls is given here.

How the values were obtained:
Acinetobacter baumannii [1] = assay: Antibacterial activity against Acinetobacter baumannii ATCC BAA-1605 assessed as complete inhibition of bacterial growth after 16 hrs by microdilution method; format: functional; conditions: ATCC BAA-1605, 16 h
Summary of the method: (§1)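 MIC of each compound alone was determined first. Antibiotic MICs (imipenem or meropenem for A. baumannii; ceftazidime or meropenem for P. aeruginosa) were then measured with compound at fixed sub-MIC concentrations. Fold reduction is MIC without compound divided by MIC with compound.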

Pseudomonas aeruginosa [2] = assay: Antibacterial activity against Pseudomonas aeruginosa PA53 assessed as complete inhibition of bacterial growth after 16 hrs by microdilution method; format: functional; conditions: PA53, 16 h; summary of the method: as §1
Acinetobacter baumannii [3] = assay: Antibacterial activity against Acinetobacter baumannii ATCC BAA-1605 assessed as fold reduction in imipenem MIC at 60 uM after 16 hrs by microdilution method; format: functional; summary of the method: as §1
Pseudomonas aeruginosa [4] = assay: Antibacterial activity against Pseudomonas aeruginosa PA53 assessed as fold reduction in ceftazidime MIC at 30 uM after 16 hrs by microdilution method; format: functional; summary of the method: as §1
Pseudomonas aeruginosa [5] = assay: Antibacterial activity against Pseudomonas aeruginosa PA53 assessed as fold reduction in meropenem MIC at 30 uM after 16 hrs by microdilution method; format: functional; summary of the method: as §1
Acinetobacter baumannii [6] = assay: Antibacterial activity against Acinetobacter baumannii ATCC BAA-1605 assessed as fold reduction in meropenem MIC at 60 uM after 16 hrs by microdilution method; format: functional; summary of the method: as §1
Acinetobacter baumannii [7] = assay: Antibacterial activity against Acinetobacter baumannii ATCC BAA-1605 assessed as fold reduction in imipenem MIC at 30 uM after 16 hrs by microdilution method; format: functional; summary of the method: as §1
Pseudomonas aeruginosa [8] = assay: Antibacterial activity against Pseudomonas aeruginosa PA53 assessed as fold reduction in meropenem MIC at 60 uM after 16 hrs by microdilution method; format: functional; summary of the method: as §1
Acinetobacter baumannii [9] = assay: Antibacterial activity against Acinetobacter baumannii ATCC BAA-1605 assessed as fold reduction in meropenem MIC at 30 uM after 16 hrs by microdilution method; format: functional; summary of the method: as §1
Pseudomonas aeruginosa [10] = assay: Antibacterial activity against Pseudomonas aeruginosa PA53 assessed as fold reduction in ceftazidime MIC at 60 uM after 16 hrs by microdilution method; format: functional; summary of the method: as §1
Pseudomonas aeruginosa [11] = assay: Antibacterial activity against Pseudomonas aeruginosa PA53 assessed as fold reduction in meropenem MIC at 15 uM after 16 hrs by microdilution method; format: functional; summary of the method: as §1
Pseudomonas aeruginosa [12] = assay: Antibacterial activity against Pseudomonas aeruginosa PA53 assessed as fold reduction in ceftazidime MIC at 15 uM after 16 hrs by microdilution method; format: functional; summary of the method: as §1
Acinetobacter baumannii [13] = assay: Antibacterial activity against Acinetobacter baumannii ATCC BAA-1605 assessed as fold reduction in imipenem MIC at 7.5 uM after 16 hrs by microdilution method; format: functional; summary of the method: as §1
Acinetobacter baumannii [14] = assay: Antibacterial activity against Acinetobacter baumannii ATCC BAA-1605 assessed as fold reduction in meropenem MIC at 7.5 uM after 16 hrs by microdilution method; format: functional; summary of the method: as §1
Acinetobacter baumannii [15] = assay: Antibacterial activity against Acinetobacter baumannii ATCC BAA-1605 assessed as fold reduction in imipenem MIC at 15 uM after 16 hrs by microdilution method; format: functional; summary of the method: as §1
Acinetobacter baumannii [16] = assay: Antibacterial activity against Acinetobacter baumannii ATCC BAA-1605 assessed as fold reduction in meropenem MIC at 15 uM after 16 hrs by microdilution method; format: functional; summary of the method: as §1
Acinetobacter baumannii [17] = assay: Antibacterial activity against Acinetobacter baumannii ATCC BAA-1605 assessed as reduction in CFU at 4 ug/ml after 6 hrs by time kill assay; format: functional
Summary of the method: (§2)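 Time-kill: cultures were grown at 37 °C with shaking with compound (15 μM for BAA-1605, 60 μM for PA53), meropenem (1–32 μg/mL for BAA-1605, 1–64 μg/mL for PA53), or both. Samples taken at 2, 4, 6, 8 and 24 h were serially diluted in CAMHB, plated on nutrient agar, incubated overnight at 37 °C, and colonies counted.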

Acinetobacter baumannii [18] = assay: Antibacterial activity against Acinetobacter baumannii ATCC BAA-1605 assessed as reduction in CFU at 1 ug/ml after 6 hrs by time kill assay; format: functional; summary of the method: as §2
Pseudomonas aeruginosa [19] = assay: Antibacterial activity against Pseudomonas aeruginosa PA53 assessed as reduction in CFU at 4 ug/ml after 6 hrs by time kill assay; format: functional; summary of the method: as §2
Pseudomonas aeruginosa [20] = assay: Antibacterial activity against Pseudomonas aeruginosa PA53 assessed as reduction in CFU at 1 ug/ml after 6 hrs by time kill assay; format: functional; summary of the method: as §2
Pseudomonas aeruginosa [21] = assay: Antibacterial activity against Pseudomonas aeruginosa PA53 assessed as reduction in meropenem MIC at 60 uM after 6 hrs by time kill assay; format: functional, organism-based
Acinetobacter baumannii [22] = assay: Antibacterial activity against Acinetobacter baumannii ATCC BAA-1605 assessed as reduction in meropenem MIC at 60 uM after 6 hrs by time kill assay; format: functional
Pseudomonas aeruginosa [23] = assay: Antibacterial activity against Pseudomonas aeruginosa PA53 assessed as reduction in CFU at 60 uM after 6 hrs by time kill assay; format: functional; summary of the method: as §2
Acinetobacter baumannii [24] = assay: Antibacterial activity against Acinetobacter baumannii ATCC BAA-1605 assessed as reduction in CFU at 60 uM after 6 hrs by time kill assay; format: functional, organism-based

| Compound | MIC (Acinetobacter baumannii [1]) | MIC (Pseudomonas aeruginosa [2]) | fold change (FC) (Acinetobacter baumannii [6]) | fold change (FC) (Pseudomonas aeruginosa [8]) | fold change (FC) (Pseudomonas aeruginosa [10]) | further results |
| --- | --- | --- | --- | --- | --- | --- |
| CCCCCCc1ccc(-c2c[nH]c(N)n2)cc1 | 100 µM | – | – | – | – | – |
| Nc1ncc(-c2ccc(NC(=O)c3cc(F)cc(F)c3)cc2)[nH]1 | 200 µM | 100 µM (≈ 31.4 µg/mL) | 16 | – | – | fold change (FC) (Acinetobacter baumannii [3]): 8; fold change (FC) (Pseudomonas aeruginosa [4]): 1; fold change (FC) (Pseudomonas aeruginosa [5]): 2 |
| Cl.Nc1nc(-c2ccc(NC(=O)c3cc(F)c(F)c(F)c3)cc2)c[nH]1 | 100 µM | 200 µM | – | 2 | 1 | fold change (FC) (Acinetobacter baumannii [7]): 8; fold change (FC) (Acinetobacter baumannii [9]): 8 |
| Cl.Nc1ncc(-c2ccc(NC(=O)c3cc(I)c(I)c(I)c3)cc2)[nH]1 | – | – | 2 | 1 | – | – |
| CCCCCc1ccc(C(=O)Nc2ccc(-c3cnc(N)[nH]3)cc2)cc1 | 200 µM | – | – | – | – | – |
| Cl.Nc1nc(-c2ccc(NC(=O)c3ccc(C(F)(F)F)c(F)c3)cc2)c[nH]1 | 25 µM | 50 µM | – | – | – | fold change (FC) (Pseudomonas aeruginosa [11]): 4; fold change (FC) (Pseudomonas aeruginosa [12]): 8; fold change (FC) (Acinetobacter baumannii [13]): 2; fold change (FC) (Acinetobacter baumannii [14]): 4 |
| Cl.Nc1ncc(-c2ccc(NC(=O)c3cccc(I)c3)cc2)[nH]1 | – | – | 8 | 1 | – | – |
| Cl.Nc1ncc(-c2ccc(NC(=O)c3ccc(I)cc3)cc2)[nH]1 | – | – | 2 | 1 | – | – |
| Cl.Nc1nc(-c2ccc(NC(=O)c3cccc(Br)c3)cc2)c[nH]1 | > 200 µM | > 200 µM | 16 | 4 | 16 | fold change (FC) (Acinetobacter baumannii [3]): 8 |
| CCCCCC(=O)Nc1cccc(-c2c[nH]c(N)n2)c1 | 100 µM | – | – | – | – | – |
| C[C@@H](O)[C@H]1C(=O)N2C(C(=O)O)=C(SCCNC=N)C[C@H]12 [IMIPENEM ANHYDROUS] | 16 µg/mL | – | – | – | – | – |
| Cl.Nc1ncc(-c2ccc(NC(=O)c3ccc(Cl)c(Cl)c3)cc2)[nH]1 | – | – | – | – | – | fold change (FC) (Acinetobacter baumannii [9]): 64; fold change (FC) (Pseudomonas aeruginosa [5]): 1 |
| Cl.Nc1nc(-c2ccc(NC(=O)c3ccccc3F)cc2)c[nH]1 | > 200 µM | > 200 µM | 2 | 2 | 1 | fold change (FC) (Acinetobacter baumannii [3]): 1 |
| Cl.Nc1nc(-c2ccc(NC(=O)c3ccc(C(F)(F)F)cc3)cc2)c[nH]1 | 50 µM | 100 µM | – | – | – | fold change (FC) (Acinetobacter baumannii [15]): 4; fold change (FC) (Pseudomonas aeruginosa [4]): 8; fold change (FC) (Acinetobacter baumannii [16]): 4; fold change (FC) (Pseudomonas aeruginosa [5]): 8 |
| Cl.Nc1nc(-c2ccc(NC(=O)c3c(Cl)cc(Cl)cc3Cl)cc2)c[nH]1 | 100 µM | 200 µM | – | 4 | 1 | fold change (FC) (Acinetobacter baumannii [7]): 1; fold change (FC) (Acinetobacter baumannii [9]): 4 |
| Cl.Nc1ncc(-c2ccc(NC(=O)c3ccc(Cl)cc3Cl)cc2)[nH]1 | – | – | 4 | 1 | – | – |
| Cl.Nc1ncc(-c2ccc(NC(=O)c3cc(Br)cc(Br)c3)cc2)[nH]1 | – | – | – | 1 | – | fold change (FC) (Acinetobacter baumannii [9]): 4 |
| Cl.Nc1nc(-c2ccc(NC(=O)c3ccc(Br)cc3)cc2)c[nH]1 | > 200 µM | > 200 µM | 16 | 2 | 1 | fold change (FC) (Acinetobacter baumannii [3]): 8 |
| Cl.Nc1nc(-c2ccc(NC(=O)c3c(F)c(F)c(F)c(F)c3F)cc2)c[nH]1 | > 200 µM | > 200 µM | 2 | 2 | 1 | fold change (FC) (Acinetobacter baumannii [3]): 1 |
| Cl.Nc1nc(-c2ccc(NC(=O)c3cccc(F)c3)cc2)c[nH]1 | > 200 µM | 200 µM | 4 | 2 | 1 | fold change (FC) (Acinetobacter baumannii [3]): 2 |
| C[C@@H](O)[C@H]1C(=O)N2C(C(=O)O)=C(S[C@@H]3CN[C@H](C(=O)N(C)C)C3)[C@H](C)[C@H]12 [MEROPENEM] | 32 µg/mL | – | – | – | – | fold change (FC) (Acinetobacter baumannii [17]): <0.1; fold change (FC) (Acinetobacter baumannii [18]): <0.1; fold change (FC) (Pseudomonas aeruginosa [19]): 0.2; fold change (FC) (Pseudomonas aeruginosa [20]): 0.2 |
| Cl.Nc1nc(-c2ccc(NC(=O)c3ccc(Cl)cc3)cc2)c[nH]1 | > 200 µM | > 200 µM | 8 | 2 | 1 | fold change (FC) (Acinetobacter baumannii [3]): 4 |
| Nc1ncc(-c2ccc(NC(=O)/C=C/c3ccccc3)cc2)[nH]1 | 100 µM | – | – | – | – | – |
| Cl.Nc1ncc(-c2ccc(NC(=O)c3cccc(Cl)c3Cl)cc2)[nH]1 | – | – | 2 | 1 | – | Activity (Pseudomonas aeruginosa [21]): inactive; fold change (FC) (Acinetobacter baumannii [22]): 2; Activity (Pseudomonas aeruginosa [23]): inactive; Activity (Acinetobacter baumannii [24]): inactive |
| CCCCCCC(=O)Nc1ccc(-c2cnc(N)[nH]2)cc1 | 200 µM | – | – | – | – | – |
| Cl.Nc1nc(-c2ccc(NC(=O)c3ccc(F)cc3)cc2)c[nH]1 | > 200 µM | 200 µM | 4 | 2 | 1 | fold change (FC) (Acinetobacter baumannii [3]): 2 |
| Cl.Nc1ncc(-c2ccc(NC(=O)c3ccc(F)c(Cl)c3)cc2)[nH]1 | – | – | – | – | – | fold change (FC) (Acinetobacter baumannii [9]): 4; fold change (FC) (Pseudomonas aeruginosa [11]): 1 |
| Cl.Nc1ncc(-c2ccc(NC(=O)c3ccc(Br)cc3F)cc2)[nH]1 | – | – | 2 | 1 | – | – |
